experiment: Toxicity liver stage against HepG2, at 10uM; type: cell-based; parameters: test concentration 10 uM, cell line HepG2-A16-CD81EGFP; conditions: human, HepG2-A16-CD81EGFP cells; read-out: INHIBITION
Summary of the method: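 Uninfected HepG2-A16-CD81EGFP cells, 3 × 10^3 per well, 1536-well, plated on prespotted compound at 10 μM final, parasite-free screening media added to match infected plates; puromycin 10 μM positive, DMSO 0.5% negative; run in parallel with 48 h PbLuc assay at 37 °C, 5% CO2; viability by CellTiter-Glo luminescence, normalized to controls.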

SMILES | cytotoxicity at 10 µM [%]
O=C(NC1CCCC1)O[C@H]1COCCN(c2nc3ccccc3o2)C1 | -3.51
FC(F)(F)c1ccc2[nH]c([C@H]3CCNC3)nc2c1 | 2.91
COc1ccc2cnn(CC(=O)NC3CCCCC3)c(=O)c2c1OC | -2.49
CSCCC(C)(O)CNS(=O)(=O)Cc1ccc(F)cc1 (stereo not given) | -5.95
Cc1noc(C)c1S(=O)(=O)N1CCC(Oc2cnccn2)CC1 | 4.95
O=S(=O)(NCCNc1ccc(-n2cccc2)nn1)c1ccccc1 | -0.426
O=S(=O)(Cc1ccccc1)NCCNc1ccc(-n2cccc2)nn1 | 10.8
CSc1ccc(C(O)CNS(=O)(=O)C2CC2)cc1 (stereo not given) | -0.608
Cc1cncc(Oc2ccc(CO)cc2)n1 | 5.81
Cc1sc(CN)nc1-c1ccc(Cl)cc1Cl | -1.14
Cc1ccc(-c2[nH][nH]c(=O)c2CCN)cc1 | 6.03
COc1ccc(NC(=O)Cn2cc(-c3ccccc3)ncc2=O)cn1 | -4.73
Cc1cnc(N2C(=O)CSC2c2ccc(F)cc2)s1 (stereo not given) | -2.92
Nc1nnc(C2CC(=O)N(c3ccccc3)C2)s1 (stereo not given) | 4.23
NC(=O)c1c(-c2ccc(Cl)cc2Cl)csc1NC(=O)CCC(=O)O | 8.32
CC(C)C(=O)Nc1cc(C(=O)NC2CC(C)(C)NC(C)(C)C2)nn1C | -7.04
CSc1cccc(NC(C)C(=O)Nc2nccs2)c1 (stereo not given) | 3.05
Cn1cc(-c2cc(-c3cnn(C)c3)n(CC(=O)NC3CC3)n2)cn1 | 2.94
CCn1ccc(-c2cc(C(=O)O)n3ncc(Cl)c3n2)n1 | -3.05
CNc1[nH]nc(N)c1C(=O)Nc1ccc(OC)cc1 | 14.8
CN1C(=O)CC[C@@H]2N(C(=O)CCc3cccnc3)CCCC[C@@]21C | 3.82
Cc1ccc(CN2CCc3c(nc4cc(C5CC5)nn4c3O)C2)s1 | -3.69

SMILES | cytotoxicity at 10 µM [%]
Cc1ccc(C2CN(C(=O)c3ccn(C)c(=O)c3)CCO2)nc1 (stereo not given) | -17
O=C(c1cccnc1)N1CCCC(c2ncncc2-c2ccncc2)C1 (stereo not given) | -23.4
Cc1ccc(CC(=O)N2CCCC(c3n[nH]c4nccnc34)C2)cc1 (stereo not given) | -22.2
Cc1ccc(S(=O)(=O)N2C[C@@H]3C[C@@H](NC(=O)C(C)(C)C)[C@@H]3C2)cc1 | -3.81
Cc1ccc(-c2nc(CC(=O)NCC3CCCOC3)cs2)o1 (stereo not given) | -48
CC(C)C(C(=O)O)c1cccc(Cl)c1 (stereo not given) | -12.8
CNS(=O)(=O)c1cc(C(=O)N2CCCCCC2CC(C)C)co1 (stereo not given) | 11.2
O=C(NCC1SCCc2ccccc21)c1cscn1 (stereo not given) | -1.88
Cc1nc(CC(=O)N2c3ccccc3OCC2C)cs1 (stereo not given) | -6.53
CN(Cc1ccc(F)cc1)Cc1cc2c(cc1Br)OCCO2 | -138
Cc1ccc(F)c(S(=O)(=O)NCCc2nnc[nH]2)c1 | 3.16
Cc1cnn(C2CN(c3nc(-c4ccncc4)nc4c3CCC4)C2)c1 | -46
Cn1cc(C(=O)NCc2ccc(OC3CCCCC3)nc2)ccc1=O | 28.8
NC(=O)c1ccc(NC(=O)N2CCN(c3cccs3)CC2)c(F)c1 | 1.97
COCCOc1ncccc1CNC(=O)N1CCCCCC1 | -36
CN(C)CCN(Cc1cccnc1)C(=O)c1ccn(-c2ccccc2)n1 | 2.41
COc1ccc(C2CCCN2C(=O)c2ccc(=O)n(C)c2)cc1OC (stereo not given) | 11.3
Cc1cnc(CN2CCCC(c3nc4ccccc4n3C(C)C)C2)o1 (stereo not given) | -8.14
Cc1cc(C)c2c(c1)C(NCc1nnc3n1CCC3)CCCO2 (stereo not given) | -0.117
O=C(c1cccnc1-n1cncn1)N1CCN(C2CCCC2)CC1 | 8.7
CC(C)OCCOCc1cccc(NC(=O)NCC(=O)N(C)C)c1 | -5.53
CCn1c(CNC(=O)Nc2nc(C)c(C)o2)nc2ccccc21 | -5.3

SMILES | cytotoxicity at 10 µM [%]
Cc1ccc(C2CCCN2S(=O)(=O)N(C)Cc2cnn(C)c2)o1 (stereo not given) | 15.8
CCc1nnnn1Cc1csc(N(C)C(C)=O)n1 | 0.63
COc1cccc2c1N(C(=O)c1ccc(C)nc1)CCC2 | 1.36
CNS(=O)(=O)c1ccc(CNC(=O)N(C)C(C)COC)cc1 (stereo not given) | -5.12
CN(CC(=O)N(C)C1CCCCC1)Cc1nc2ccccc2c(=O)[nH]1 | 2.26
CC(C)C(=O)N1CC[C@H]2N(C)CC[C@@]2(C(=O)Nc2ccccc2)CC1 | -107
CCN1CCO[C@@H]2CN(C(=O)NCc3ccccc3)CC[C@@H]2C1 | -117
CN1C(=O)CC(c2ccccc2)C12CCN(c1ncc(F)cn1)CC2 (stereo not given) | -108
COCC(=O)NCc1cc(=O)n2c(n1)CN(Cc1nccs1)CCC2 | -107
COCCc1noc(CN2CC(Cc3ccccc3)CC2=O)n1 (stereo not given) | -7.11
NC(=O)c1noc(Cn2ncc3ccccc3c2=O)n1 | -1.26
O=C(NCCc1csc(-c2cccnc2)n1)c1cnn2c1CCCC2 | 3.41
CCn1ncnc1CN1CCOC(Cc2cccc3ccccc23)C1 (stereo not given) | 2.53
CCc1[nH]c2c(CNc3cncc(C(=O)OC)n3)cc(C)cc2c1C | 1.85
CCn1nc(C(C)C)cc1C(=O)NCC1CCCN(c2ccccn2)C1 (stereo not given) | 5.65
COc1ccc2c(c1)C(C(=O)N(C)CCc1scnc1C)CC(=O)N2 (stereo not given) | -42.3
Cc1cc(F)ccc1OC1(C(=O)O)CCN(Cc2nccn2C)CC1 | 0.334
CCCOCCN1CCc2[nH]c(-c3ccccc3)nc2C1 | -124
CCc1c(C)nn(CCNC(=O)c2cnn[nH]2)c1C | -5.28
CSc1ncc(C(=O)N2CCN(c3ccccc3C)CC2C)cn1 (stereo not given) | 0.642
Cc1noc(C)c1CC(=O)N1CCCC(Cn2ccnc2C)C1 (stereo not given) | -3.6
Cc1cc(N2CCC3(CCCN(C4CCOCC4)C3=O)C2)ccn1 (stereo not given) | -134

SMILES | cytotoxicity at 10 µM [%]
Cc1nn(C)c(C)c1NC(=O)c1cccc(CN2CCS(=O)(=O)CC2)c1 | -15.8
Cc1cc(CN(C)C2CCN(c3cccc(-c4cscn4)c3)CC2)on1 | -0.371
Cc1ccccc1C(=O)NC[C@@H]1CCN(C(=O)CN2CCCC2)C[C@H]1O | -39.8
Cc1nc(C)c(C)c(NCc2cnn3cccnc23)n1 | 15.5
O=c1cnc2ccccc2n1CCCn1cccn1 | -26.4
O=C(Cn1ccnc1)N1CCCC(OCc2cccnc2)C1 (stereo not given) | 2.03
COc1ccc(CCC(C)Nc2cccc(SC)c2)cc1 (stereo not given) | -1.11
O=C(NCc1nnnn1-c1ccccc1)c1ccc(C2CCCO2)s1 (stereo not given) | 0.363
Cc1nnsc1C(=O)NCc1cccnc1N(C)Cc1ccccc1 | -6.91
CSc1ccccc1C(=O)N1C[C@@H](N(C)C)[C@H](c2ccc(C)cc2)C1 | -7.02
CS(=O)(=O)N1CCOC(CNC(=O)c2cccc(C#N)c2)C1 (stereo not given) | -5.69
O=C(c1ccc(Cl)s1)N1CCCn2nc(CN3CC[C@H](F)C3)cc2C1 | -1.44
Cc1ccc(C(=O)N2CC(C)(C)[C@@](C)(O)C2)cc1N1CCNC1=O | -2.76
CCOc1ccnc(N[C@@H](Cc2ccccc2)C(N)=O)n1 | 10.7
Cc1cccc(C)c1-c1cc(NCCO)nc2[nH]ccc12 | 52.4
CCn1c(CC2CCNCC2)nn(Cc2ccc(C(=O)NC)o2)c1=O | 9.17
CCc1c(C)nc(C)nc1N1C[C@@H](CN(C)C)[C@@H](CO)C1 | -0.247
CCN1CC(C(=O)NCCn2cccc2)CCC1=O (stereo not given) | -1.64
O=C1CN(Cc2ccc(-c3ccccc3C(=O)O)cc2)CCN1 | -1.88
CCOc1cccc(CNC(=O)N2CCC(Cc3cnn(C)c3)C2)c1 (stereo not given) | -3.16
Cc1ccccc1C1(C(=O)NCCN2CCCC2)CCOCC1 | -7.54
O=C(Cc1ccccc1Cl)N1CCCC(n2cncn2)C1 (stereo not given) | -11.1

SMILES | cytotoxicity at 10 µM [%]
CCn1cc(CN2CCCN(C(=O)Cc3cccs3)CC2)cn1 | -2.76
CS(=O)(=O)c1ccc(C(O)CN2CCC(c3ccn[nH]3)CC2)cc1 (stereo not given) | -12.1
Cc1cc(C)n(CC2CCCN2C(=O)c2cc[nH]n2)n1 (stereo not given) | -3.8
COc1ncccc1NC(=O)NCC(O)c1ccc(F)cc1F (stereo not given) | 30.9
O=C(CCOCc1ccccc1)N1CCCC1c1noc(C2CC2)n1 (stereo not given) | -4.74
CCc1nccn1C1CCCN(C(=O)c2cnn(C)c2C2CC2)C1 (stereo not given) | -12.8
COc1ccc(-n2ccc(C(=O)NCCN3CCCCC3C)n2)cc1 (stereo not given) | -8.43
COc1ccc(C(C)N(C)Cc2c(C3CC3)[nH]c3ncccc23)cc1 (stereo not given) | -2.45
Fc1cnc(N2C[C@@H](OCC3CCOCC3)[C@H]3OCCC[C@H]32)nc1 | 10.5
Cc1occc1C(=O)N1Cc2nccn2CC(CN(C)C)C1 (stereo not given) | -97.7
CCN1C[C@H]2C3(CCN(S(C)(=O)=O)CC3)CC[C@@]2(C(=O)N(C)C)C1 | -107
O=C(c1ccco1)N1C[C@H]2CCCN(Cc3ccoc3)[C@H]2C1 | 0.276
CC(C)Oc1cccc(CNC(Cc2ccsc2)c2nccs2)c1 (stereo not given) | 0.732
O=C(O)CN1CCCC2(CCN2Cc2cccc(F)c2)C1 (stereo not given) | -108
O=C(c1ccccc1F)N1CCC2(CC1)CC(N1CCCC1)CO2 (stereo not given) | -120
CN(Cc1ccco1)[C@@H]1CN(Cc2nccs2)C[C@@H]2CCCO[C@@H]21 | 6.07
Cc1ccc(N2CCO[C@H]3CN(CC4CC4)C[C@H]32)nn1 | -7.93
CNC(=O)CC1CC2(CCN(CC3CC3)CC2)Oc2ccccc21 (stereo not given) | -0.0368
c1cncc(CN2CC[C@H]3O[C@@H](COCC4CC4)CC[C@H]32)c1 | 2.19
CC(C)c1nc(C(=O)N2C[C@@H]3CC[C@H]2CN(C2CCOCC2)C3)cs1 | 5.31
O=C(Nc1ccccc1)N1C2CCC(O)(CC2)C1CO (stereo not given) | -5.2
Cc1noc(C)c1CN1C(=O)[C@@H]2CC[C@H]1CN(C(=O)c1cscn1)C2 | -10.6
